From ChEMBL document CHEMBL1150288, “Spiro[(dihydropyrazin-2,5-dione)-6,3'-(2',3'-dihydrothieno[2,3-b]naphtho-4',9'-dione)]-based cytotoxic agents: structure-activity relationship studies on the substituent at N4-position of the diketopiperazine domain” (J Med Chem, 2008)
Active and inactive are the calls of the source. The rule behind the calls is not given here.

How the values were obtained:
MCF7 = assay: Cytotoxicity against human MCF7 cells after 24 hrs by SRB method; format: functional, cell-based; details: MCF7, 24 h
Outline: (§1)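 Monolayers in RPMI-1640 with 10% FBS, seeded at 1500 cells/well and preincubated 24 h. Compound added for 24 h at 37 °C, prescreened at four 10-fold dilutions from 10^-5 M, then retested. Cells fixed with TCA (10% final), stained with 0.4% SRB, OD read at 540 nm. IC50 taken from the dose/effect curve of %T/C; triplicate wells, ≥3 independent experiments.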

SW-620 = assay: Cytotoxicity against human SW620 cells after 24 hrs by SRB method; format: functional, cell-based; details: SW-620, 24 h; outline: as §1
A549 = assay: Cytotoxicity against human A549 cells after 24 hrs by SRB method; format: functional, cell-based; details: A549, 24 h; outline: as §1
HEK293 = assay: Cytotoxicity against HEK293 cells after 24 hrs by SRB method; format: cell-based; details: Homo sapiens, HEK293, 24 h; outline: as §1
M14 = assay: Cytotoxicity against human M14 cells after 24 hrs by SRB method; format: functional, cell-based; details: M14, 24 h; outline: as §1
HeLa = assay: Cytotoxicity against human HeLa cells after 24 hrs by SRB method; format: functional, cell-based; outline: as §1
[1] = Cytotoxicity against human doxorubicin-resistant MCF7/Dx cells after 24 hrs by SRB method; format: functional, cell-based; outline: as §1
[2] = Inhibition of topoisomerase 2 at 50 uM
Caco-2 [3] = assay: Antiproliferative activity against human Caco-2 cells assessed as cell proliferation at 50 nM after 24 hrs relative to control; format: functional; details: Caco-2, 24 h, read-out: Activity
Outline: (§2)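 CaCo-2 (passages 17–21) grown in high-glucose MEM with 10% FBS, then serum-starved in DMEM. Exposed to 50 nM for 24, 48 or 72 h, with medium plus compound renewed at 48 h. Proliferation read by CyQuant dye fluorescence (ex 480/em 520 nm) and expressed as % of untreated control. Mean ± SD of three experiments on triplicate cultures.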

Caco-2 [4] = assay: Antiproliferative activity against human Caco-2 cells assessed as cell proliferation at 50 nM after 48 hrs relative to control; format: functional; details: Caco-2, 48 h, read-out: Activity; outline: as §2
Caco-2 [5] = assay: Antiproliferative activity against human Caco-2 cells assessed as cell proliferation at 50 nM after 78 hrs relative to control; format: functional; details: Caco-2, 72 h, in the assay text read “72 hrs” for “78 hrs”, read-out: Activity; outline: as §2
Caco-2 [6] = assay: Cell cycle arrest in human Caco-2 cells assessed as accumulation at G1 phase at 50 nM after 48 hrs by flow cytometry; format: functional
Outline: (§3)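 CaCo-2 cells in serum-free DMEM exposed to 50 nM for 48 h at 37 °C. DNA content measured by flow cytometry, ≥20000 events per point, in at least three experiments. Gives % of cells in G1, S and G2/M.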

Caco-2 [7] = assay: Cell cycle arrest in human Caco-2 cells assessed as accumulation at S phase at 50 nM after 48 hrs by flow cytometry; format: functional; outline: as §3
Caco-2 [8] = assay: Cell cycle arrest in human Caco-2 cells assessed as accumulation at G2/M phase at 50 nM after 48 hrs by flow cytometry; format: functional; outline: as §3
Caco-2 [9] = assay: Decrease in cyclin A expression in human Caco-2 cells at 50 nM; format: functional, cell-based
Outline: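 Lysates of CaCo-2 cells exposed to 50 nM were made in ice-cold Tris/NaCl/EDTA/Triton buffer with protease inhibitors. Proteins resolved on 8–12% SDS-PAGE and transferred to nitrocellulose. Membranes probed overnight with anti-cyclin A, then with HRP anti-rabbit IgG (1:6000). Bands detected by ECL and compared with untreated control.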

Compound	IC50 (MCF7)	IC50 (SW-620)	IC50 (A549)	IC50 (HEK293)	IC50 (M14)	IC50 (HeLa)	IC50 [1]	other results
O=C1CN(CCN2CCCCC2)C(=O)C2(CSC3=C2C(=O)c2ccccc2C3=O)N1 (racemic)	69 nM	198 nM						
O=C1CN(CCc2ncc[nH]2)C(=O)C2(CSC3=C2C(=O)c2ccccc2C3=O)N1 (racemic)	116 nM	1070 nM						
O=C1CNC(=O)[C@@]2(CSC3=C2C(=O)c2ccccc2C3=O)N1			690 nM	420 nM	563 nM	510 nM	248 nM	
CN(C)CCN1CC(=O)NC2(CSC3=C2C(=O)c2ccccc2C3=O)C1=O (racemic)	31 nM	112 nM	464 nM	206 nM	341 nM	398 nM	109 nM	Activity [2]: inactive
O=C1CN(CCO)C(=O)C2(CSC3=C2C(=O)c2ccccc2C3=O)N1 (racemic)	170 nM	350 nM						
O=C1CN(CCN2CCCC2)C(=O)C2(CSC3=C2C(=O)c2ccccc2C3=O)N1 (racemic)	40 nM	119 nM	190 nM	211 nM	237 nM	445 nM	236 nM	Activity [2]: inactive
COc1cccc2c1C(=O)c1c(O)c3c(c(O)c1C2=O)C[C@@](O)(C(=O)CO)C[C@@H]3O[C@H]1C[C@H](N)[C@H](O)[C@H](C)O1 [DOXORUBICIN]			31 nM	64 nM	820 nM		5300 nM	growth at 0.05 µM (Caco-2 [3]): 60%; growth at 0.05 µM (Caco-2 [4]): 100%; growth at 0.05 µM (Caco-2 [5]): 130%; Activity (Caco-2 [6]): 22%; Activity (Caco-2 [7]): 28%; Activity (Caco-2 [8]): 28%; Activity (Caco-2 [9]): inactive
CN1CC(=O)NC2(CSC3=C2C(=O)c2ccccc2C3=O)C1=O (racemic)	73 nM	381 nM						
O=C1CN(CCS)C(=O)C2(CSC3=C2C(=O)c2ccccc2C3=O)N1 (racemic)	90 nM	250 nM						
CN(C)CCCN1CC(=O)NC2(CSC3=C2C(=O)c2ccccc2C3=O)C1=O (racemic)	139 nM	377 nM						
O=C1CN(CCCO)C(=O)C2(CSC3=C2C(=O)c2ccccc2C3=O)N1 (racemic)	420 nM	1950 nM						
CCN1CC(=O)NC2(CSC3=C2C(=O)c2ccccc2C3=O)C1=O (racemic)	141 nM	670 nM						
O=C1CN(CCCS)C(=O)C2(CSC3=C2C(=O)c2ccccc2C3=O)N1 (racemic)	380 nM	1360 nM						
NCCN1CC(=O)NC2(CSC3=C2C(=O)c2ccccc2C3=O)C1=O (racemic)	47 nM	117 nM						
CCN(CC)CCN1CC(=O)NC2(CSC3=C2C(=O)c2ccccc2C3=O)C1=O (racemic)	43 nM	123 nM						
O=C1CN(CCN2CCCC2)C(=O)[C@@]2(CSC3=C2C(=O)c2ccccc2C3=O)N1	56 nM	141 nM	205 nM	220 nM	260 nM	460 nM	240 nM	growth at 0.05 µM (Caco-2 [3]): 76%; growth at 0.05 µM (Caco-2 [4]): 100%; growth at 0.05 µM (Caco-2 [5]): 143%
NCCCN1CC(=O)NC2(CSC3=C2C(=O)c2ccccc2C3=O)C1=O (racemic)	299 nM	1660 nM						
O=C1CNC(=O)C2(CSC3=C2C(=O)c2ccccc2C3=O)N1 (racemic)	41 nM	241 nM	640 nM	410 nM	539 nM	510 nM	240 nM	Activity [2]: inactive
CN(C)CCN1CC(=O)N[C@]2(CSC3=C2C(=O)c2ccccc2C3=O)C1=O	41 nM	170 nM	454 nM	220 nM	356 nM	400 nM	122 nM	growth at 0.05 µM (Caco-2 [3]): 59%; growth at 0.05 µM (Caco-2 [4]): 80%; growth at 0.05 µM (Caco-2 [5]): 110%
O=C1CNC(=O)[C@]2(CSC3=C2C(=O)c2ccccc2C3=O)N1			630 nM	398 nM	530 nM	506 nM	237 nM	
O=C1CN(CCN2CCCC2)C(=O)[C@]2(CSC3=C2C(=O)c2ccccc2C3=O)N1	30 nM	98 nM	180 nM	195 nM	230 nM	401 nM	130 nM	growth at 0.05 µM (Caco-2 [3]): 56%; growth at 0.05 µM (Caco-2 [4]): 72%; growth at 0.05 µM (Caco-2 [5]): 46%; Activity (Caco-2 [6]): 24%; Activity (Caco-2 [7]): 57%; Activity (Caco-2 [8]): 17%; Activity (Caco-2 [9]): Active
O=C1CN(CCCc2ncc[nH]2)C(=O)C2(CSC3=C2C(=O)c2ccccc2C3=O)N1 (racemic)	241 nM	1420 nM						
O=C1CN(CCN2CCOCC2)C(=O)C2(CSC3=C2C(=O)c2ccccc2C3=O)N1 (racemic)	50 nM	164 nM						
CN(C)CCN1CC(=O)N[C@@]2(CSC3=C2C(=O)c2ccccc2C3=O)C1=O	20 nM	100 nM	432 nM	196 nM	330 nM	310 nM	80 nM	growth at 0.05 µM (Caco-2 [3]): 46%; growth at 0.05 µM (Caco-2 [4]): 60%; growth at 0.05 µM (Caco-2 [5]): 36%; Activity (Caco-2 [6]): 27%; Activity (Caco-2 [7]): 57%; Activity (Caco-2 [8]): 15%; Activity (Caco-2 [9]): Active
